The source of these data is ChEMBL document CHEMBL2046405, “BACE1 Inhibitor Peptides: Can an Infinitely Small k cat Value Turn the Substrate of an Enzyme into Its Inhibitor?” (ACS Med Chem Lett, 2012).

Active and inactive are the calls of the source. The rule behind the calls is not given here. Where a SMILES comes first, the peptide text is derived from it. [ ]: non-standard residue; d: D form. The star is where a group is joined. Orotyl(5-F) = O=C(c1[nH]c(=O)[nH]c(=O)c1F)*; Dap = NC[C@H](N)C(=O)O Some results are limits rather than exact numbers.

Assay [1] concerns the target T1, Beta-secretase 1 (Homo sapiens, UniProt P56817). As to the kind of experiment: Inhibition of human recombinant BACE1 using 7-methoxycoumarin-4-yl)acetyl-Ser-Glu-Val-Asn-Leu*Asp-Ala- Glu-Phe-Arg-Lys(2,4-dinitrophenyl)-Arg-Arg-NH2 as substrate at 2 uM by FRET assay. The essentials:
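Recombinant human BACE1 incubated with FRET substrate and 2.0 μM compound in incubation buffer for 1 h. The N-terminal substrate cleavage fragment was measured by RP-HPLC with fluorescence detection.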

Assay [2] concerns the target T1, Beta-secretase 1. The assay can be described thus: Inhibition of human recombinant BACE1 using 7-methoxycoumarin-4-yl)acetyl-Ser-Glu-Val-Asn-Leu*Asp-Ala- Glu-Phe-Arg-Lys(2,4-dinitrophenyl)-Arg-Arg-NH2 as substrate at 0.2 uM by FRET assay. Put shortly:
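Recombinant human BACE1 incubated with FRET substrate and 0.2 μM compound in incubation buffer for 1 h. The N-terminal cleavage fragment of the substrate was quantified by RP-HPLC with fluorescence detection.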

The target in assay [3] is T1, Beta-secretase 1. The assay can be described thus: Inhibition of human recombinant BACE1 using 7-methoxycoumarin-4-yl)acetyl-Ser-Glu-Val-Asn-Leu*Asp-Ala- Glu-Phe-Arg-Lys(2,4-dinitrophenyl)-Arg-Arg-NH2 as substrate by FRET assay. The essentials:
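Recombinant human BACE1 and FRET substrate incubated 1 h in incubation buffer with compound at 2.0 or 0.2 μM. The N-terminal cleavage fragment was analysed by reverse-phase HPLC with fluorescence detection.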

The target in assay [4] is T1, Beta-secretase 1. As to the kind of experiment: Activity of human recombinant BACE1 after 1 hr. The essentials:
(§1)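 Peptides incubated with recombinant human BACE1 for 1 or 24 h in buffer, at the same BACE1 and peptide concentrations as the inhibition assay. The buffer was analysed by HPLC for the product of cleavage at the P1–P1′ amide bond.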

Assay [5] has as its target T1, Beta-secretase 1. As to the kind of experiment: Activity of human recombinant BACE1 after 24 hrs. The essentials: as §1

T1 sequence (P56817 whole entry, the tested form may be a part): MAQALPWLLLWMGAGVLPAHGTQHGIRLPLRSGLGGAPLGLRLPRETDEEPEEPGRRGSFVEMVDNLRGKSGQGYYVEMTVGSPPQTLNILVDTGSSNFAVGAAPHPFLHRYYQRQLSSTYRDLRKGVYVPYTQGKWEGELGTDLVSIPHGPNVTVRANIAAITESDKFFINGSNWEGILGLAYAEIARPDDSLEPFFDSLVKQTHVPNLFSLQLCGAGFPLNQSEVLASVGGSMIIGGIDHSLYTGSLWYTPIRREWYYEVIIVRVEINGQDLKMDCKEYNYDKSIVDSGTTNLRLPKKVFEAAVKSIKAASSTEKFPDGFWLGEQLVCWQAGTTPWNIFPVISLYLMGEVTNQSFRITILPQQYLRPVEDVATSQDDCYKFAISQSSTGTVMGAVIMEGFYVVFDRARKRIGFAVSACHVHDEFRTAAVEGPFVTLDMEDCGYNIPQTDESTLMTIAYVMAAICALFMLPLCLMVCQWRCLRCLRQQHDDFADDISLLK

In general, inhibition refers to the percentage by which the read-out fell short of the control. Usually IC50 stands for the concentration that inhibits the measured activity by half. With `CC(C)C[C@H](NC(=O)[C@@H](NC(=O)[C@@H](N)CNC(=O)c1[nH]c(=O)[nH]c(=O)c1F)C(C)C)C(=O)N[C@@H](Cc1ccccc1)C(=O)O` (H-[Dap](Orotyl(5-F))VLF-OH), the results for the inhibition in assay [1] and in assay [2] were 90% and 54%, respectively. Besides, in assay [3], the IC50 came out at 184 nM. Moreover, the result in assay [4] and in assay [5] was Active.

Turning to `CC(C)C[C@H](NC(=O)[C@@H](NC(=O)[C@@H](N)CNC(=O)c1[nH]c(=O)[nH]c(=O)c1F)C(C)C)C(=O)N[C@@H](Cc1ccccc1)C(=O)N[C@@H](CC(N)=O)C(=O)O`, the inhibition in assay [1] was 89%; in assay [2], 56%. Also, the IC50 in assay [3] was 173 nM. Moreover, the result in assay [4] and in assay [5] was inactive.

Regarding `CC(C)C[C@H](NC(=O)[C@@H](NC(=O)[C@@H](N)CNC(=O)c1[nH]c(=O)[nH]c(=O)c1F)C(C)C)C(=O)N[C@@H](Cc1ccccc1)[C@@H](O)C(=O)Nc1cccc(C(=O)O)c1`, the IC50 in assay [3] was 26 nM.

Take `CC(C)C[C@H](NC(=O)[C@@H](NC(=O)[C@@H](N)CCC(=O)O)C(C)C)C(=O)N[C@@H](Cc1ccccc1)C(=O)N[C@@H](CS)C(=O)N[C@@H](C)C(=O)N[C@@H](CCC(=O)O)C(=O)N[C@@H](Cc1ccccc1)C(=O)O`: the inhibition in assay [1] was less than 5%.

In the case of `CC(C)C[C@H](NC(=O)[C@@H](NC(=O)[C@@H](N)CCC(=O)O)C(C)C)C(=O)N[C@@H](Cc1ccccc1)C(=O)N[C@H](CN)C(=O)N[C@@H](C)C(=O)N[C@@H](CCC(=O)O)C(=O)N[C@@H](Cc1ccccc1)C(=O)O`, in assay [1], the inhibition amounted to 15%.

With `CC(C)C[C@H](NC(=O)[C@@H](NC(=O)[C@@H](N)CNC(=O)c1[nH]c(=O)[nH]c(=O)c1F)C(C)C)C(=O)N[C@@H](Cc1ccccc1)C(=O)N[C@@H](CO)C(=O)O`, the values for the inhibition in assay [1] and in assay [2] were 85% and 48%, respectively. Also, in assay [3], the IC50 was 263 nM. Moreover, the result in assay [4] and in assay [5] was inactive.

As for `CC(C)[C@H](NC(=O)[C@@H](N)CNC(=O)c1[nH]c(=O)[nH]c(=O)c1F)C(=O)N[C@@H](CC1CCCCC1)C(=O)N[C@@H](Cc1ccccc1)C(=O)N[C@H](CC(N)=O)C(=O)O`, the results for the inhibition in assay [1] and in assay [2] were 92% and 58%, respectively. Further, the IC50 in assay [3] was found to be 141 nM.

`CC(C)C[C@H](NC(=O)[C@@H](NC(=O)[C@@H](N)CCC(=O)O)C(C)C)C(=O)N[C@@H](Cc1ccccc1)C(=O)N[C@@H](CN)C(=O)N[C@@H](C)C(=O)N[C@@H](CCC(=O)O)C(=O)N[C@@H](Cc1ccccc1)C(=O)O`: the inhibition in assay [1] came to 7%.

Consider `CC(C)[C@H](NC(=O)[C@@H](N)CNC(=O)c1[nH]c(=O)[nH]c(=O)c1F)C(=O)N[C@@H](CC1CCCCC1)C(=O)N[C@@H](Cc1ccccc1)C(=O)N[C@H](CO)C(=O)O`, for which the inhibition is 92% in assay [1] and 54% in assay [2]. For the same compound, in assay [3], the IC50 was 163 nM.

Regarding `CC(C)C[C@H](NC(=O)[C@@H](NC(=O)[C@@H](N)CNC(=O)c1[nH]c(=O)[nH]c(=O)c1F)C(C)C)C(=O)N[C@@H](Cc1ccccc1)C(=O)N[C@H](CC(N)=O)C(=O)O`, the inhibition in assay [1] is 95%; in assay [2], 65%. Further, the IC50 in assay [3] was determined as 86 nM. In addition, the result in assay [4] and in assay [5] was inactive.

Turning to `CC(C)C[C@H](NC(=O)[C@@H](NC(=O)[C@@H](N)CCC(=O)O)C(C)C)C(=O)N[C@@H](Cc1ccccc1)C(=O)N[C@H](CO)C(=O)N[C@@H](C)C(=O)N[C@@H](CCC(=O)O)C(=O)N[C@@H](Cc1ccccc1)C(=O)O`, the inhibition in assay [1] worked out at 28%.

In the case of `CC(C)[C@H](NC(=O)[C@@H](N)CCC(=O)O)C(=O)N[C@@H](CC(N)=O)C(=O)N[C@@H](Cc1ccccc1)C(=O)O` (H-EVNF-OH), the inhibition in assay [1] was less than 5%.

Take `CC(C)[C@H](NC(=O)[C@@H](N)CCC(=O)O)C(=O)N[C@@H](CCCCN)C(=O)N[C@@H](Cc1ccccc1)C(=O)O` (H-EVKF-OH): the inhibition in assay [1] came out at 10%.

Consider `CC(C)[C@H](NC(=O)[C@@H](N)CNC(=O)c1[nH]c(=O)[nH]c(=O)c1F)C(=O)N[C@@H](CC(N)=O)C(=O)N[C@@H](Cc1ccccc1)C(=O)N[C@@H](CC(N)=O)C(=O)O` (H-[Dap](Orotyl(5-F))VNFN-OH), for which the inhibition in assay [1] is less than 5%.

For `CC(C)C[C@H](NC(=O)[C@@H](NC(=O)[C@@H](N)CCC(=O)O)C(C)C)C(=O)N[C@@H](Cc1ccccc1)C(=O)N[C@H](CS)C(=O)N[C@@H](C)C(=O)N[C@@H](CCC(=O)O)C(=O)N[C@@H](Cc1ccccc1)C(=O)O`, the inhibition in assay [1] is 28%.

For the compound `CC(C)C[C@H](NC(=O)[C@@H](NC(=O)[C@@H](N)CCC(=O)O)C(C)C)C(=O)N[C@@H](Cc1ccccc1)C(=O)N[C@H](CC(N)=O)C(=O)O`, in assay [1], the inhibition was 29%.

Regarding `CC(C)C[C@H](NC(=O)[C@@H](NC(=O)[C@@H](N)CCC(=O)O)C(C)C)C(=O)N[C@@H](Cc1ccccc1)C(=O)N[C@@H](CO)C(=O)N[C@@H](C)C(=O)N[C@@H](CCC(=O)O)C(=O)N[C@@H](Cc1ccccc1)C(=O)O`, the inhibition in assay [1] is 6%.

Take `CC(C)C[C@H](NC(=O)[C@@H](NC(=O)[C@@H](N)CCC(=O)O)C(C)C)C(=O)N[C@@H](Cc1ccccc1)C(=O)N[C@H](CO)C(=O)O`: the inhibition in assay [1] was 23%.

`CC(C)C[C@H](NC(=O)[C@@H](NC(=O)[C@@H](N)CNC(=O)c1[nH]c(=O)[nH]c(=O)c1F)C(C)C)C(=O)N[C@@H](Cc1ccccc1)C(=O)N[C@H](CO)C(=O)O`: the inhibition in assay [1] stood at 94%; in assay [2] it was 57%. In assay [3], the IC50 was 138 nM. Further, the outcome in assay [4] and in assay [5] was inactive.

Consider `CC(C)[C@H](NC(=O)[C@@H](N)CNC(=O)c1[nH]c(=O)[nH]c(=O)c1F)C(=O)N[C@@H](CC(N)=O)C(=O)N[C@@H](Cc1ccccc1)C(=O)O` (H-[Dap](Orotyl(5-F))VNF-OH), for which the inhibition in assay [1] is less than 5%.

As for `CC(C)C[C@H](NC(=O)[C@@H](NC(=O)[C@@H](N)CNC(=O)c1[nH]c(=O)[nH]c(=O)c1F)C(C)C)C(=O)N[C@@H](Cc1ccccc1)C(=O)N[C@H](C)C(=O)O`, the inhibition in assay [1] worked out at 93%; in assay [2], 53%. Further, the IC50 in assay [3] stood at 169 nM.

Take `CC(C)C[C@H](NC(=O)[C@@H](NC(=O)[C@@H](N)CCC(=O)O)C(C)C)C(=O)N[C@@H](Cc1ccccc1)C(=O)O` (H-EVLF-OH): the inhibition in assay [1] turned out to be 8%.

Take `CC(C)C[C@H](NC(=O)[C@@H](NC(=O)[C@@H](N)CNC(=O)c1[nH]c(=O)[nH]c(=O)c1F)C(C)C)C(=O)N[C@@H](Cc1ccccc1)C(=O)N[C@@H](C(=O)O)C(C)C`: the inhibition in assay [1] turned out to be 94%; in assay [2], 69%. In assay [3], the IC50 was found to be 82 nM.
